Experimental data collected from several papers.
Cell line: HeLa
Effect on: cell growth or viability

SMILES | assay | setting | quantity | value
CCn1c(=O)c(-c2cc[nH]n2)cc2c(C)nc(N)nc21 | MTT |  | CC50 | 13.6 µM
c1cc(-c2cc3ncc(OCC4CCNCC4)nc3cc2-c2cccc(N3CCCCC3)c2)cc(N2CCCCC2)c1 | XTT | 7 days | EC50 | 24.2 µM
CCN(CC)CCCC(C)Nc1ccnc2cc(Cl)ccc12 (stereo not drawn) | MTT | 48 h | CC50 | > 100 µg/mL
Fc1ccc(Oc2ccc(Nc3ccc4ncc(OCC5CCNCC5)nc4c3)cc2)cc1 | XTT | 7 days | EC50 | > 30 µM
Nc1nc2c(ncn2COCCO)c(=O)[nH]1 | MTT | 48 h | CC50 | 355 µM
CC[C@H](CC[C@@H](C)[C@H]1CC[C@H]2[C@@H]3CC=C4C[C@@H](O)CC[C@]4(C)[C@H]3CC[C@]12C)C(C)C | MTT | 48 h | CC50 | > 100 µg/mL
c1cc(N2CCCC2)ccc1-c1cc2ncc(OCC3CCNCC3)nc2cc1-c1ccc(N2CCCC2)cc1 | XTT | 7 days | EC50 | > 30 µM
CC(C)n1ncc2c(C(=O)NCC3(C)CNC3)cc(C3CC3)nc21 | neutral red | 0.33 µM | viability | 101%
NC(=O)c1ncn([C@@H]2O[C@H](CO)[C@@H](O)[C@H]2O)n1 | MTT |  | CC50 | 115 µM
